Measured values: ChEMBL document CHEMBL1135463 (J Med Chem, 2002)
Values after ≈ are worked out from the molar mass of the structure shown. Active and inactive are the calls of the source. The rule behind the calls is not given here.

Key:
MCF7 = test: Cell growth inhibition of breast MCF-7 cells, expressed as 50% reduction in the net protein increase; format: functional; conditions: Homo sapiens
[1] = In vitro growth inhibition of NCI-H460 (human non-small cell lung carcinoma) cell line.; format: functional
P388 [2] = test: In vitro inhibition of P388 (murine leukemia) cell proliferation.; format: functional; conditions: Mus musculus, read-out: ED50 (the source's name)
SF-268 [3] = test: In vitro growth inhibition of central nervous system SF-268 cell line.; format: functional; conditions: Homo sapiens
DU-145 [4] = test: In vitro growth inhibition of DU-145 (human prostate carcinoma) cell line.; format: functional
KM-20L2 [5] = test: In vitro growth inhibition of KM20L2 cell line.; format: functional; conditions: Homo sapiens
BXPC-3 [6] = test: In vitro growth inhibition of BXPC-3 (human pancreatic adenocarcinoma) cell line.; format: functional
Neisseria gonorrhoeae [7] = test: The minimum inhibitory concentration (MIC) that inhibits all visible growth of the Neisseria gonorrhoeae (bacteria); format: functional
How it was run: (§1)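 Broth microdilution following NCCLS reference methods (M7-A4 for aerobic bacteria, the yeast broth dilution standard for fungi). MIC is the lowest compound concentration giving optically clear wells, with no visible growth of the test organism.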

Tubulin (Bos taurus) [8] = molecular target: T1, Tubulin (Bos taurus) (UniProt Q6B856+Q862L2+Q862F3); test: Inhibition of radiolabeled [3H]colchicine binding to tubulin at a concentration of 5 uM of the compound; format: protein assay
How it was run: (§2)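 [3H]colchicine 5.0 µM incubated with tubulin 1.0 µM plus inhibitor at the stated level, 10 min at 37 °C, then colchicine binding measured. Reported as percent inhibition.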

Enterococcus faecalis [9] = test: the minimum inhibitory concentration (MIC) that inhibits all visible growth of the Enterococcus faecalis (bacteria) at 64 ug/mL; NI is no inhibition; format: functional, organism-based; how it was run: as §1
BXPC-3 [10] = test: Cell growth inhibition against pancreatic BXPC-3 cells, 50% reduction in the net protein increase; format: functional; conditions: Homo sapiens
How it was run: (§3)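 Human tumour lines kept in 5% FBS/RPMI-1640, plated and incubated 24 h before compound dilutions were added. Exposure 48 h, then TCA fixation, washing and sulforhodamine B staining, with optical density read on a plate reader. GI50 is the concentration giving a 50% reduction in net protein increase, calculated from the OD data.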

Cryptococcus neoformans [11] = test: Minimum inhibitory concentration (MIC) that inhibits all visible growth of the Cryptococcus neoformans (fungus) at 64 ug/mL; NI is no inhibition; format: functional, organism-based; how it was run: as §1
NCI-H460 = test: Cell growth inhibition of lung-NSC NCI-H460 cells, expressed as 50% reduction in the net protein increase; format: functional; conditions: Homo sapiens; how it was run: as §3
Escherichia coli = test: The minimum inhibitory concentration (MIC) that inhibits all visible growth of the Escherichia coli (bacteria) at 64 ug/mL; NI is no inhibition; format: functional, organism-based; how it was run: as §1
Enterobacter cloacae = test: The minimum inhibitory concentration (MIC) that inhibits all visible growth of the Enterobacter cloacae (bacteria) at 64 ug/mL; NI is no inhibition; format: functional, organism-based; how it was run: as §1
Streptococcus pneumoniae [12] = test: The minimum inhibitory concentration (MIC) that inhibits all visible growth of the Streptococcus pneumoniae (bacteria) at 64 ug/mL; NI is no inhibition; format: functional, organism-based; how it was run: as §1
P388 [13] = test: Evaluated for cell growth inhibition of the mouse leukemia P388 cells in 10% horse serum/Fisher media; format: functional; conditions: read-out: ED50 (the source's name)
How it was run: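 Murine P388 leukaemia cells grown in 10% horse serum/Fisher medium, incubated 24 h, then compound dilutions added. After 48 h, cells counted on a Coulter Z1 particle counter and the ED50 for growth inhibition calculated.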

Tubulin (Bos taurus) [14] = molecular target: T1, Tubulin (Bos taurus); test: Inhibition of radiolabeled [3H]colchicine binding to tubulin at a concentration of 2 uM of the compound; format: protein assay; how it was run: as §2
Candida albicans = test: The minimum inhibitory concentration (MIC) that inhibits all visible growth of the Candida albicans (fungus) at 64 ug/mL; NI is no inhibition; format: functional, organism-based; how it was run: as §1
Micrococcus luteus [15] = test: the minimum inhibitory concentration (MIC) that inhibits all visible growth of the Micrococcus luteus (bacteria) at 64 ug/mL; NI is no inhibition; format: functional, organism-based; how it was run: as §1
Enterococcus faecalis [16] = test: The minimum inhibitory concentration (MIC) that inhibits all visible growth of the Enterococcus faecalis (bacteria) at 64 ug/mL; NI is no inhibition; format: functional, organism-based; how it was run: as §1
Staphylococcus aureus = test: The minimum inhibitory concentration (MIC) that inhibits all visible growth of the Staphylococcus aureus (bacteria) at 64 ug/mL; NI is no inhibition; format: functional, organism-based; how it was run: as §1
SF-268 [17] = test: Cell growth inhibition of central nervous system (CNS) SF-268 cells, expressed as 50% reduction in the net protein increase; format: functional; conditions: Homo sapiens; how it was run: as §3
KM-20L2 [18] = test: Cell growth inhibition of colon KM20L2 cells, expressed as 50% reduction in the net protein increase; format: functional; conditions: Homo sapiens; how it was run: as §3
Tubulin = Tubulin (Bos taurus, UniProt Q6B856+Q862L2+Q862F3); test: Inhibition of tubulin polymerization reported as IC50; format: functional
[19] = system: Stenotrophomonas maltophilia; test: The minimum inhibitory concentration (MIC) that inhibits all visible growth of the Stenotrophomonas maltophilia (bacteria) at 64 ug/mL; NI is no inhibition; format: functional, organism-based; how it was run: as §1
DU-145 [20] = test: Cell growth inhibition of prostate DU-145 cells, expressed as 50% reduction in the net protein increase; format: functional; conditions: Homo sapiens; how it was run: as §3
Streptococcus pneumoniae [21] = test: The minimum inhibitory concentration (MIC) that inhibits all visible growth of the Streptococcus pneumoniae (bacteria); MIC may range from (32 - 64); format: functional; how it was run: as §1
Neisseria gonorrhoeae [22] = test: The minimum inhibitory concentration (MIC) that inhibits all visible growth of the Neisseria gonorrhoeae (bacteria); value may range from (16 -32); format: functional; how it was run: as §1
Cryptococcus neoformans [23] = test: Minimum inhibitory concentration (MIC) that inhibits all visible growth of the Cryptococcus neoformans (fungus); format: functional; how it was run: as §1
Streptococcus pneumoniae [24] = test: The minimum inhibitory concentration (MIC) that inhibits all visible growth of the Streptococcus pneumoniae (bacteria); format: functional; how it was run: as §1
Micrococcus luteus [25] = test: The minimum inhibitory concentration (MIC) that inhibits all visible growth of the Micrococcus luteus (bacteria) at 64 ug/mL; NI is no inhibition; format: functional, organism-based; how it was run: as §1

SMILES	GI50 (MCF7)	GI50 [1]	EC50 (P388 [2])	GI50 (SF-268 [3])	GI50 (DU-145 [4])	GI50 (KM-20L2 [5])	GI50 (BXPC-3 [6])	MIC (Neisseria gonorrhoeae [7])	MIC (Escherichia coli)	MIC (Enterobacter cloacae)	MIC (Candida albicans)	MIC (Enterococcus faecalis [16])	MIC (Staphylococcus aureus)	MIC [19]	other results
COc1cc(/C=C\c2ccc(OP(=O)(OCc3ccccc3)OCc3ccccc3)cc2)cc(OC)c1	9 µg/mL (≈ 17.4 µM)	10.7 µg/mL (≈ 20.7 µM)	4.45 µg/mL (≈ 8.62 µM)	38.5 µg/mL (≈ 74.5 µM)	35.6 µg/mL (≈ 68.9 µM)	24.7 µg/mL (≈ 47.8 µM)	5.4 µg/mL (≈ 10.5 µM)	–	–	–	–	–	–	–	–
COc1ccc(C(=O)c2cc(OC)cc(OC)c2)cc1	–	–	–	–	–	–	–	32 µg/mL (≈ 118 µM)	inactive	inactive	inactive	inactive	inactive	inactive	inhibition (Tubulin (Bos taurus) [8]): 69%; MIC (Enterococcus faecalis [9]): inactive; GI50 (BXPC-3 [10]): 0.42 µg/mL (≈ 1.54 µM); MIC (Cryptococcus neoformans [11]): inactive; GI50 (NCI-H460): 0.53 µg/mL (≈ 1.95 µM); MIC (Streptococcus pneumoniae [12]): inactive; EC50 (P388 [13]): 1.23 µg/mL (≈ 4.52 µM); inhibition (Tubulin (Bos taurus) [14]): 47%; MIC (Micrococcus luteus [15]): inactive; GI50 (SF-268 [17]): 0.86 µg/mL (≈ 3.16 µM); GI50 (KM-20L2 [18]): 0.42 µg/mL (≈ 1.54 µM); IC50 (Tubulin): 2600 nM; GI50 (DU-145 [20]): 1.2 µg/mL (≈ 4.41 µM)
COc1ccc(C(=O)c2cc(O)cc(O)c2)cc1	21.7 µg/mL (≈ 88.8 µM)	16.6 µg/mL (≈ 68 µM)	17.8 µg/mL (≈ 72.9 µM)	24.5 µg/mL (≈ 100 µM)	15 µg/mL (≈ 61.4 µM)	24.5 µg/mL (≈ 100 µM)	21.2 µg/mL (≈ 86.8 µM)	–	–	–	–	–	–	–	–
COc1ccc(/C=C\c2cc(O)cc(OC)c2)cc1	–	0.72 µg/mL (≈ 2.81 µM)	3.82 µg/mL (≈ 14.9 µM)	–	–	–	–	–	–	–	–	–	–	–	–
Oc1ccc(/C=C/c2cc(O)cc(O)c2)cc1 [RESVERATROL]	–	–	4.49 µg/mL (≈ 19.7 µM)	–	–	–	–	16 µg/mL (≈ 70.1 µM)	–	–	–	–	–	–	–
COc1ccc(C(=O)c2cc(O)cc(OC)c2)cc1	14.2 µg/mL (≈ 55 µM)	10.3 µg/mL (≈ 39.9 µM)	13.4 µg/mL (≈ 51.9 µM)	13.9 µg/mL (≈ 53.8 µM)	12.6 µg/mL (≈ 48.8 µM)	16.2 µg/mL (≈ 62.7 µM)	15 µg/mL (≈ 58.1 µM)	–	inactive	inactive	inactive	inactive	inactive	inactive	MIC (Enterococcus faecalis [9]): inactive; MIC (Streptococcus pneumoniae [21]): 64 µg/mL (≈ 248 µM); MIC (Micrococcus luteus [15]): inactive; MIC (Neisseria gonorrhoeae [22]): 32 µg/mL (≈ 124 µM); MIC (Cryptococcus neoformans [23]): 64 µg/mL (≈ 248 µM)
O=C(c1ccc(O)cc1)c1cc(O)cc(O)c1	30.6 µg/mL (≈ 133 µM)	25 µg/mL (≈ 109 µM)	> 100 µg/mL	22.3 µg/mL (≈ 96.9 µM)	15 µg/mL (≈ 65.2 µM)	24.5 µg/mL (≈ 106 µM)	20.5 µg/mL (≈ 89 µM)	–	–	–	–	–	–	–	MIC (Streptococcus pneumoniae [24]): 64 µg/mL (≈ 278 µM)
COc1ccc(C(O)c2cc(OC)cc(OC)c2)cc1 (configuration not stated)	–	21.7 µg/mL (≈ 79.1 µM)	20.2 µg/mL (≈ 73.6 µM)	23.3 µg/mL (≈ 84.9 µM)	23.2 µg/mL (≈ 84.6 µM)	21 µg/mL (≈ 76.6 µM)	16.1 µg/mL (≈ 58.7 µM)	–	–	–	–	–	–	–	–
COc1cc(O)cc(C(=O)c2ccc(O)cc2)c1	26.8 µg/mL (≈ 110 µM)	12.1 µg/mL (≈ 49.5 µM)	26.2 µg/mL (≈ 107 µM)	26.4 µg/mL (≈ 108 µM)	16.5 µg/mL (≈ 67.6 µM)	31.6 µg/mL (≈ 129 µM)	21.7 µg/mL (≈ 88.8 µM)	32 µg/mL (≈ 131 µM)	inactive	inactive	inactive	inactive	inactive	inactive	MIC (Streptococcus pneumoniae [24]): 64 µg/mL (≈ 262 µM); MIC (Cryptococcus neoformans [11]): inactive; MIC (Micrococcus luteus [25]): inactive
COc1ccc(/C=C/c2cc(OC)cc(OC)c2)cc1 [TRISMETHOXYRESVERATROL]	–	0.62 µg/mL (≈ 2.29 µM)	2.77 µg/mL (≈ 10.2 µM)	0.56 µg/mL (≈ 2.07 µM)	1.5 µg/mL (≈ 5.55 µM)	–	0.35 µg/mL (≈ 1.29 µM)	–	–	–	–	–	–	–	–
